From ChEMBL document CHEMBL4680082 (J Med Chem, 2016)
Several values for one entry are separate records, joined by “and”; a condition that tells them apart may be missing. Identical values can stand only once.

Tests used:
[1] = target: T1, 5-hydroxytryptamine receptor 2C (Homo sapiens, UniProt P28335);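 also: Agonist-induced calcium flux in Flp-In-293 cells expressing the human receptor, read by FLIPR with Fluo-4 Direct dye after 1 hr incubation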
T1 sequence (P28335 whole entry): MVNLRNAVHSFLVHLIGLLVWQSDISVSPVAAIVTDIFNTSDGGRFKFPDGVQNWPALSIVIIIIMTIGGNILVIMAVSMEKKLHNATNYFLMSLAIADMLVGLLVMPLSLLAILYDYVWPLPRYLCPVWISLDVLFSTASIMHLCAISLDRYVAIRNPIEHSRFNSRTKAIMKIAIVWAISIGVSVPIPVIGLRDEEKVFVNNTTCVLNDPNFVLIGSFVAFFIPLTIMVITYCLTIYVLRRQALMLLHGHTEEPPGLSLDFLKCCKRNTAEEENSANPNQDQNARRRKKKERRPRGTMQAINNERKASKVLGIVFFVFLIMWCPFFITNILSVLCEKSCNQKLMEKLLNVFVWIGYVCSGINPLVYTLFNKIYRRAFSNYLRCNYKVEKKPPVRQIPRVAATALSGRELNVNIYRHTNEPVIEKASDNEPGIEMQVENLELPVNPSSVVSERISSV

[2] = target: T2, 5-hydroxytryptamine receptor 2A (Homo sapiens, UniProt P28223); test: Agonist activity at human 5-HT2A receptor expressed in human Flp-In-293 cells assessed as induction of calcium flux incubated for 1 hr by Fluo-4 direct dye based FLIPR assay relative to 5-HT; type: functional, cell-based
T2 sequence (P28223 whole entry): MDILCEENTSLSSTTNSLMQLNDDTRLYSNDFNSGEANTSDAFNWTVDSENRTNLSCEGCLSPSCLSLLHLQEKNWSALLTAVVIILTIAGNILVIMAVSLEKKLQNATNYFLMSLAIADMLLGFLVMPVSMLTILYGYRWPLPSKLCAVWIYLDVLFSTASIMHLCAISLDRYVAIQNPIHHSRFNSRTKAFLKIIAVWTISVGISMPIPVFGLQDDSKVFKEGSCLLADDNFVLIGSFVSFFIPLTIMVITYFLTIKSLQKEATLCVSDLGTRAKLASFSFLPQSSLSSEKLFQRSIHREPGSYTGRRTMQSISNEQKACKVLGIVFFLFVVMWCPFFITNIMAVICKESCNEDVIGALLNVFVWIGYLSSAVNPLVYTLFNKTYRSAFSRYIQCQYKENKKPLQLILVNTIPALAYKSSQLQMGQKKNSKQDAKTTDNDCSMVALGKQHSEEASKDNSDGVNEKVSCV

[3] = target: T3, 5-hydroxytryptamine receptor 2C (Homo sapiens) (UniProt P28335); test: Agonist activity at human 5-HT2C receptor expressed in human Flp-In-293 cells assessed as induction of calcium flux incubated for 1 hr by Fluo-4 direct dye based FLIPR assay relative to 5-HT; type: functional, cell-based; details: filed as agonist
T3 sequence (whole entry): T1 sequence (P28335 whole entry)

[4] = target: T2, 5-hydroxytryptamine receptor 2A
[5] = target: T4, 5-hydroxytryptamine receptor 2B (Homo sapiens, UniProt P41595)
T4 sequence (P41595 whole entry): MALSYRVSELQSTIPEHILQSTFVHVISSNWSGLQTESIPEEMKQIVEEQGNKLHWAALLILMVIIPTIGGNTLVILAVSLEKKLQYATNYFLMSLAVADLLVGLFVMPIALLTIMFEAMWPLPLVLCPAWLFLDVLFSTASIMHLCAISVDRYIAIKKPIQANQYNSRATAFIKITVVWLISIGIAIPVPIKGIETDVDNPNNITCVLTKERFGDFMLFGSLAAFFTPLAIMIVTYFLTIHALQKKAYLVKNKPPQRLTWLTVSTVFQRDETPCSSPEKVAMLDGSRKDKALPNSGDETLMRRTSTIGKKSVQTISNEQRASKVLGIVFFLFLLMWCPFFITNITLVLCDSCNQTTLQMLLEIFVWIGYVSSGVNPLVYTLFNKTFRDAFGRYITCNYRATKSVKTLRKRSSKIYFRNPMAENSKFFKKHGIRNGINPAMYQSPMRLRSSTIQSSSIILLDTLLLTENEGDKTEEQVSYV

[6] = target: T1, 5-hydroxytryptamine receptor 2C; test: Agonist activity at human 5-HT2C INI receptor expressed in human HEK293 cells assessed as induction of beta-arrestin-2 recruitment incubated for 20 hrs by Tango assay; type: cell-based
Outline: (§1)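 Tango assay in HTLA cells (HEK line expressing TEV-fused β-arrestin-2 and tTA-driven luciferase) transfected with 5-HT2C INI–tTA fusion carrying a TEV site. Cells were stimulated with the same dilutions used for FLIPR, 20 h at 37 °C and 5% CO2, then lysed with Bright-Glo for 20 min at room temperature and read by luminescence. Data normalized to % 5-HT and fitted sigmoidally; n = 3 in triplicate. Bias from log(Emax/EC50).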

[7] = target: T3, 5-hydroxytryptamine receptor 2C (Homo sapiens); test: Agonist activity at human 5-HT2C INI receptor expressed in human HEK293 cells assessed as induction of beta-arrestin-2 recruitment incubated for 20 hrs by Tango assay relative to 5HT; type: cell-based
Outline: as §1

[8] = target: T3, 5-hydroxytryptamine receptor 2C (Homo sapiens); test: Agonist activity at human 5-HT2C INI receptor expressed in human Flp-In-293 cells assessed as induction of calcium flux incubated for 1 hr by Fluo-4 direct dye based FLIPR assay relative to 5-HT; type: functional, cell-based; details: filed as agonist
Outline: (§2)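 Calcium flux in Flp-In-293 cells stably expressing the human 5-HT2C INI isoform, Fluo-4 Direct loading for 1 h at 37 °C. Drug dilutions identical to those in the parallel Tango assay, 300 s read at 1 read/s, normalized to % 5-HT. Triplicate, mean ± SEM (n = 3). Bias factors were calculated from change in relative activity, log(Emax/EC50).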

[9] = target: T1, 5-hydroxytryptamine receptor 2C; test: Agonist activity at human 5-HT2C INI receptor expressed in human Flp-In-293 cells assessed as induction of calcium flux incubated for 1 hr by Fluo-4 direct dye based FLIPR assay; type: functional, cell-based
Outline: as §2

[10] = target: T2, 5-hydroxytryptamine receptor 2A; test: Agonist activity at human 5-HT2A receptor expressed in human Flp-In-293 cells assessed as induction of calcium flux by measuring log(Emax/EC50) incubated for 1 hr by Fluo-4 direct dye based FLIPR assay; type: functional, cell-based
[11] = target: T3, 5-hydroxytryptamine receptor 2C (Homo sapiens); test: Agonist activity at human 5-HT2C receptor expressed in human Flp-In-293 cells assessed as induction of calcium flux by measuring log (Emax/EC50) incubated for 1 hr by Fluo-4 direct dye based FLIPR assay; type: functional, cell-based
[12] = target: T4, 5-hydroxytryptamine receptor 2B; test: Agonist activity at human 5-HT2B receptor expressed in human Flp-In-293 cells assessed as induction of calcium flux incubated for 1 hr by Fluo-4 direct dye based FLIPR assay relative to 5-HT; type: functional, cell-based
[13] = target: T4, 5-hydroxytryptamine receptor 2B; test: Agonist activity at human 5-HT2B receptor expressed in human Flp-In-293 cells assessed as induction of calcium flux by measuring log(Emax/EC50) incubated for 1 hr by Fluo-4 direct dye based FLIPR assay; type: functional, cell-based

| Structure (SMILES) | EC50 [1] | Emax [3] | EC50 [4] | EC50 [5] | also measured |
| --- | --- | --- | --- | --- | --- |
| NC[C@@H]1C[C@H]1c1c(OCCF)ccc2c1CCO2 | 302 nM | 79% | 1960 nM | – | Emax ([2]; filed as agonist): 55% |
| NC[C@H]1C[C@@H]1c1c(OCC2CC2)ccc2c1CCO2 | 26 nM | 95% | 754 nM | 269 nM | – |
| NC[C@H]1C[C@@H]1c1c(OCCF)ccc2c1CCO2 | 73 nM | 76% | 2320 nM | – | Emax ([2]; filed as agonist): 63%; EC50 ([6]; read-out: EC50): 318 nM; EC50 ([6]; read-out: pEC50 (converted)): 324 nM; Emax ([7]; filed as agonist): 42%; Emax [8]: 93%; EC50 [9]: 41 nM |
| CCOc1ccc2occc2c1[C@H]1C[C@@H]1CN | 2.6 nM | 106% | 111 nM | 84 nM | Emax ([2]; filed as agonist): 74% |
| C=CCOc1ccc2c(c1[C@H]1C[C@@H]1CN)CCO2 | 11 nM | 101% | 618 nM | 258 nM | EC50 ([6]; read-out: EC50): 267 nM; Emax [7]: 35%; Emax [8]: 93%; EC50 [9]: 26 nM |
| C=CCOc1ccc2occc2c1[C@H]1C[C@@H]1CN | 5.3 nM | 103% | 213 nM | 348 nM | EC50 ([6]; read-out: EC50): 20 nM; Emax [7]: 25%; Emax [8]: 92%; EC50 [9]: 8.7 nM |
| CCc1cc2c([C@H]3C[C@@H]3CN)c(OC)ccc2o1 | 2.7 nM | 101% | 939 nM | 60 nM | – |
| CCCOc1ccc2c(c1[C@H]1C[C@@H]1CN)CCO2 | 20 nM | 104% | 749 nM | 258 nM | – |
| CCCOc1ccc2occc2c1[C@@H]1C[C@H]1CN | 87 nM | 88% | – | – | – |
| COc1ccc2occc2c1[C@H]1C[C@@H]1CN | 1.6 nM | 93% | 37 nM | 111 nM | log(ratio) [10]: 7.37; log(ratio) [11]: 8.76; Emax ([12]; filed as agonist): 64%; log(ratio) [13]: 6.76; Emax ([2]; filed as agonist): 86% |
| CCCOc1ccc2c(c1[C@@H]1C[C@H]1CN)CCO2 | 96 nM | 94% | – | – | – |
| C=CCOc1ccc2occc2c1[C@@H]1C[C@H]1CN | 56 nM | 101% | – | – | – |
| COc1ccc2c(c1[C@@H]1C[C@H]1CN)CCO2 | 19 nM | 102% | 295 nM | 279 nM | log(ratio) [10]: 6.35; log(ratio) [11]: 7.73; Emax ([12]; filed as agonist): 45%; log(ratio) [13]: 6.21; Emax ([2]; filed as agonist): 66% |
| CCOc1ccc2occc2c1[C@@H]1C[C@H]1CN | 26 nM | 107% | 585 nM | – | Emax [2]: 15% |
| C=C(F)COc1ccc2occc2c1[C@@H]1C[C@H]1CN | 99 nM | 93% | – | 585 nM | Emax [12]: 29% |
| C=C(F)COc1ccc2occc2c1[C@H]1C[C@@H]1CN | 9.2 nM | 103% | 358 nM | 128 nM | Emax [12]: 38% |
| CCc1cc2c([C@H]3C[C@@H]3CN)c(OCCF)ccc2o1 | 11 nM | 106% | 2210 nM | 550 nM | EC50 ([6]; read-out: EC50): 96 nM; Emax ([7]; filed as agonist): 50%; Emax [8]: 93%; EC50 [9]: 22 nM |
| NC[C@@H]1C[C@H]1c1c(OCCF)ccc2occc12 | 33 nM | 98% | 393 nM | 448 nM | Emax [12]: 34%; Emax [2]: 22% |
| CCCOc1ccc2occc2c1[C@H]1C[C@@H]1CN | 10 nM | 98% | 392 nM | – | – |
| NC[C@@H]1C[C@H]1c1c(OCC2CC2)ccc2c1CCO2 | 283 nM | 65% | – | – | – |

| Structure (SMILES) | EC50 [1] | Emax [3] | EC50 [4] | EC50 [5] | also measured |
| --- | --- | --- | --- | --- | --- |
| CC(C)Oc1ccc2occc2c1[C@H]1C[C@@H]1CN | 6.2 nM | 99% | 298 nM | 174 nM | log(ratio) [10]: 6.42; log(ratio) [11]: 8.2; Emax [12]: 39%; log(ratio) [13]: 6.35; Emax ([2]; filed as agonist): 79% |
| C=C(C)COc1ccc2occc2c1[C@@H]1C[C@H]1CN | 261 nM | 70% | – | 733 nM | Emax [12]: 33% |
| CCc1cc2c([C@H]3C[C@@H]3CN)c(OCC3CC3)ccc2o1 | 138 nM | 101% | – | – | – |
| COc1ccc2occc2c1[C@@H]1C[C@H]1CN | 6.76 nM and 6.6 nM | 96% | 109 nM | 725 nM | log(ratio) [10]: 6.78; log(ratio) [11]: 8.16; Emax ([12]; filed as agonist): 55%; log(ratio) [13]: 5.88; Emax ([2]; filed as agonist): 66% |
| C[C@H]1CNCCc2ccc(Cl)cc21 | – | – | – | – | Emax ([7]; filed as agonist): 91% |
| CCOc1ccc2c(c1[C@@H]1C[C@H]1CN)CCO2 | 41 nM | 105% | 976 nM | 781 nM | log(ratio) [10]: 5.55; log(ratio) [11]: 7.41; Emax [12]: 30%; log(ratio) [13]: 5.58; Emax [2]: 35% |
| CC(C)Oc1ccc2occc2c1[C@@H]1C[C@H]1CN | 21 nM | 97% | 938 nM | 453 nM | log(ratio) [10]: 5.61; log(ratio) [11]: 7.66; Emax [12]: 25%; log(ratio) [13]: 5.74; Emax [2]: 38% |
| CCc1cc2c([C@@H]3C[C@H]3CN)c(OC)ccc2o1 | 101 nM | 88% | – | – | – |
| CCOc1ccc2oc(CC)cc2c1[C@@H]1C[C@H]1CN | 115 nM | 76% | – | – | – |
| CCc1cc2c([C@@H]3C[C@H]3CN)c(OCCF)ccc2o1 | 81 nM | 84% | – | – | – |
| C=C(C)COc1ccc2occc2c1[C@H]1C[C@@H]1CN | 25 nM | 99% | 260 nM | 150 nM | Emax ([12]; filed as agonist): 40% |
| CCc1cc2c([C@@H]3C[C@H]3CN)c(OCC3CC3)ccc2o1 | 446 nM | 69% | – | – | – |
| C=CCOc1ccc2c(c1[C@@H]1C[C@H]1CN)CCO2 | 94 nM | 90% | – | – | – |
| CCCOc1ccc2oc(CC)cc2c1[C@H]1C[C@@H]1CN | 81 nM | – | – | – | – |
| NC[C@@H]1C[C@H]1c1c(OCC2CC2)ccc2occc12 | 113 nM | 87% | – | 513 nM and 524 nM | Emax [12]: 27% |
| CCOc1ccc2c(c1[C@H]1C[C@@H]1CN)CCO2 | 2.7 nM | 106% | 113 nM | 58.9 nM and 54 nM | log(ratio) [10]: 6.86; log(ratio) [11]: 8.59; Emax ([12]; filed as agonist): 58%; log(ratio) [13]: 7.03; Emax ([2]; filed as agonist): 81% |
| COc1ccc2c(c1[C@H]1C[C@@H]1CN)CCO2 | 8.9 nM | 101% | 117 nM | 77 nM | log(ratio) [10]: 6.89; log(ratio) [11]: 8.05; Emax ([12]; filed as agonist): 70%; log(ratio) [13]: 6.96; Emax ([2]; filed as agonist): 90% |
| NC[C@H]1C[C@@H]1c1c(OCC2CC2)ccc2occc12 | 12 nM | 99% | 456 nM | 180 nM | Emax [12]: 27% |
| CCOc1ccc2oc(CC)cc2c1[C@H]1C[C@@H]1CN | 15 nM | 100% | 2630 nM and 2600 nM | 309 nM | – |
| C=CCOc1ccc2oc(CC)cc2c1[C@H]1C[C@@H]1CN | 23 nM | – | – | 433 nM | EC50 ([6]; read-out: EC50): 30 nM; EC50 [9]: 25 nM |
